Screens as filed in PubChem.
TRPC6 inhibitor: mouse TRPC6 channel inhibition; actives 1.1% (n = 310,000); AID 2553; B-score at 10 µM; HEK293-TRPC6, membrane potential dye, ACh-evoked depolarization; active compounds read low;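 active = B-score under library mean minus 3 SD, initial fluorescence not abnormally high, positive integrated signal ratio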;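 also: B-score derived from integrated fluorescence ratio over the kinetic read; more negative B-score means stronger inhibition of depolarization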
TRPC6 activator: activators of mouse TRPC6 channel | Q61143 | HEK293-TRPC6 membrane potential dye fluorescence; active compounds read high | B-score at 10 µM | actives 0.13% (n = 310,000) | AID 2550;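 active = B-score of the integrated fluorescence ratio above library mean plus 3 SD, and starting fluorescence ratio within library mean plus 5 SD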;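 also: higher score means more depolarization so channel activation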
TRPC4 PAM: allosterically enhances the mouse TRPC4 cation channel | B-score at 10 µM | Q9QUQ5 | HEK293 TRPC4beta/mu-opioid, DAMGO EC20, Fluo-4 Ca2+ flux; active compounds read high | actives 0.42% (n = 310,000);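 active = B-score of calcium response area above 5 SD of library B-scores, with initial fluorescence ratio within 5 SD of library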;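 also: B-score of integrated fluorescence ratio over time as area under calcium response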
TRPC4 act: activators of mouse TRPC4 channel | Q9QUQ5 | AID 2237 | B-score at 10 µM | HEK293 TRPC4beta/mu-opioid, Fluo4 calcium fluorescence; active compounds read high | actives 0.49% (n = 310,000);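 active = B-score above 5 SD of library B-scores, and initial fluorescence ratio not above library mean plus 5 SD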;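 also: positive B-score marks a calcium rise read as TRPC4 activation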
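System – HEK293 cells stably co-expressing mouse TRPC4beta and mu-opioid receptor · Signal – Fluo4 calcium-sensitive dye fluorescence, kinetic, 1 Hz baseline · Benchmarks – buffer (low) and maximal DAMGO (high) · Read-out – B score of integrated fluorescence ratio per well · Incubation – dye loading 45 min room temperature, 110 s kinetic read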
TRPC4 block: inhibitors of mouse TRPC4 channel; HEK293 TRPC4beta/mu-opioid, DAMGO-evoked Fluo4 calcium flux; active compounds read low; Q9QUQ5; actives 0.39% (n = 300,000); B-score at 10 µM;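 active = B-score over 3 SD under the library average, no early fluorescence shift, positive overall ratio signal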
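test system = HEK293 cells with stable TRPC4beta plus mu-opioid receptor expression | detection = Fluo4 Ca2+ flux fluorescence | read-out = integrated fluorescence ratio relative to baseline, converted to per-well B score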
TRPC4 spec 2: second check of whether TRPC6 inhibitors also affect mouse TRPC4; shares compounds with TRPC6 inhibitor; HEK293 TRPC4/MOR, membrane potential dye fluorescence; channel activated by saturating DAMGO dose; inhibition, % at 10 µM; actives 42% (n = 920); AID 2776;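 active = compounds whose fluorescence signal differed from control wells by over 3 SD, either direction, in both duplicate plates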
TRPC4 spec: tests whether TRPC6 inhibitors also affect mouse TRPC4 | actives 61% (n = 920) | shares compounds with TRPC6 inhibitor | HEK293 TRPC4/mu-opioid, membrane potential fluorescence | activity change, negative = inhibition, % at 10 µM | AID 2777;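 active = rise or fall in signal beyond 3 SD of buffer-only wells in both replicate plates, either sign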;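 also: integrated kinetic ratio of fluorescence range over baseline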
HEK293 MPD ctr 2-1: parental HEK293 nonspecific activity of TRPC6 inhibitors, second screen; shares compounds with TRPC6 inhibitor; AID 2779; signal change vs control, % at 10 µM; actives 31% (n = 920); parental HEK293 membrane potential dye fluorescence; maximal acetylcholine challenge after compound addition;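 active = membrane potential signal moving either way by over 3 SD of the maximum-effect control, in both duplicate plates, meaning non-specific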
HEK293 MPD ctr-1: checks TRPC6 inhibitor effects in parental HEK293 cells; shares compounds with TRPC6 inhibitor; parental HEK293 membrane potential dye fluorescence; membrane potential signal change, % at 10 µM; actives 60% (n = 920);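 active = membrane potential signal shifting up or down by more than 3 SD of buffer-only wells, on both duplicate plates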
HEK293 MPD ctr-2: parental HEK293 nonspecific activity of TRPC6 modulators. shares compounds with TRPC6 inhibitor. membrane potential dye fluorescence. membrane potential signal change, % at 10 µM. actives 51% (n = 2,400);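 active = membrane potential signal moves up or down beyond 5 SD from buffer-only wells, on both duplicate plates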
HEK293 MPD ctr 2-2: second check of TRPC6 modulator effects in parental HEK293 cells; inhibition, % at 10 µM; actives 14% (n = 2,400); shares compounds with TRPC6 inhibitor; membrane potential dye fluorescence; after compound, maximal acetylcholine stimulation;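 active = membrane potential signal drops by more than 5 SD from the mean control signal, in both duplicate plates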;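 also: plate controls were acetylcholine ECmax control wells for no effect and buffer only wells for full effect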
TRPC4 ctr mod: tests whether TRPC6 modulators also affect mouse TRPC4. shares compounds with TRPC6 inhibitor. HEK293 TRPC4/mu-opioid, membrane potential fluorescence. percent change from control (negative = decrease, positive = increase), % at 10 µM. actives 69% (n = 2,400);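 active = membrane potential signal moved up or down beyond 5 SD of buffer control wells, in both duplicate plates, actives on both sides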;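 also: plate controls were assay buffer wells for no effect and DAMGO maximal-effect wells for full effect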
TRPC4/MOR inh 2: second check of whether TRPC6 modulators also affect mouse TRPC4; shares compounds with TRPC6 inhibitor; HEK293 TRPC4/mu-opioid, membrane potential dye fluorescence; stimulated with maximal-effect DAMGO; inhibition, % at 10 µM; actives 55% (n = 2,400); AID 488928;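 active = drop in membrane potential signal beyond 5 SD of the control wells in both duplicate plates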;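 also: TRPC4 counter screen for TRPC6 hits run under conditions tuned for TRPC6 not TRPC4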
TRPC6 block conf: confirmation of mouse TRPC6 inhibitors; shares compounds with TRPC6 inhibitor; HEK293-TRPC6, membrane potential dye, ACh-evoked depolarization; inhibition, % at 10 µM; actives 43% (n = 3,300);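 active = fluorescence ratio falls more than 5 SD below the full-stimulation control mean, in both duplicate runs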;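 also: integrated fluorescence ratio of peak minus minimum over baseline after agonist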
TRPC6 act confirm: confirmation of mouse TRPC6 activators | activation, % at 10 µM | actives 11% (n = 2,800) | HEK293-TRPC6 membrane potential dye fluorescence, FDSS | shares compounds with TRPC6 inhibitor | AID 488961;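 active = ratio signal rise beyond 5 SD above unstimulated control wells' mean, seen in both duplicate runs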;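 also: plate controls were buffer EC0 wells for no effect and acetylcholine ECmax response for full effect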
An asterisk follows results filed as active; i = inactive; . = not tested or not shown. Most compounds without a hit are left out; they make up all but 2.3% or so of the library.

SMILES	TRPC6 inhibitor	TRPC6 activator	TRPC4 PAM	TRPC4 act	TRPC4 block	HEK293 MPD ctr-2	HEK293 MPD ctr 2-2	TRPC4 ctr mod	TRPC4/MOR inh 2	TRPC6 block conf	TRPC6 act confirm	others
COc1cc(C(=O)Nc2ccc3c(c2)N(C(=O)CCN(C)C)c2ccccc2CC3)cc(OC)c1OC	-8.8*	i	i	i	i	i	i	i	i	58%*	i
COc1ccccc1-n1c(=O)c(C#N)c(-c2ccc([N+](=O)[O-])cc2)c2cc(C(=O)c3ccccc3O)cnc21	i	i	i	i	i	.	.	.	.	.	.
CC(=O)NCCOc1cccc2ccccc12	i	i	i	i	i	.	.	.	.	.	.
O=C(c1cc2nc(-c3ccco3)cc(C(F)(F)F)n2n1)N1CCN(Cc2ccccc2)CC1	-6.7*	i	i	i	i	.	.	.	.	i	i	TRPC4 spec 2=i;TRPC4 spec=5.7%*;HEK293 MPD ctr 2-1=227%*;HEK293 MPD ctr-1=2.3%*
CC(=O)Nc1ccc(NC(=O)C2CCCN(S(=O)(=O)c3ccc(-n4cnnn4)cc3)C2)cc1 (stereo not drawn)	-6.6*	i	i	i	i	.	.	.	.	i	i	TRPC4 spec 2=i;TRPC4 spec=i;HEK293 MPD ctr 2-1=i;HEK293 MPD ctr-1=i
COc1ccc(COc2cc(-c3cccc(OC)c3)nc3ccc(N)cc23)cc1	-8.3*	i	i	i	i	.	.	.	.	i	i	TRPC4 spec 2=i;TRPC4 spec=-9.5%*;HEK293 MPD ctr 2-1=i;HEK293 MPD ctr-1=i
Cc1nc(N)nc(N)c1CCCc1ccc(Cl)c(Cl)c1	-5.7*	i	i	i	i	i	i	i	50%*	40%*	i
CC(C)Cc1nnc(NC(=O)c2ccc3c(=O)n4c(nc3c2)CCC4)s1	-7.7*	i	i	i	i	.	.	.	.	i	i	TRPC4 spec 2=i;TRPC4 spec=-15%*;HEK293 MPD ctr 2-1=i;HEK293 MPD ctr-1=-280%*
Oc1c(/C=N/c2ccccn2)sc2ccccc12	-9.1*	i	i	i	i	170%*	i	30%*	i	i	.
Cc1cc(C(=O)NNS(=O)(=O)c2cccc(Cl)c2)nn1C(C)(C)C	i	i	i	i	i	.	.	.	.	.	.
CCOc1ccc(CCNC(=O)C2CCCN(c3nnc(-n4cccc4)s3)C2)cc1OCC (stereo not drawn)	-5.5*	i	i	i	i	i	i	i	i	i	i
COc1cccc(NC(=O)c2ccccc2Oc2ccccc2)c1	-5.3*	i	i	i	i	i	i	14%*	i	i	i
